The subject of one data set is Z-138. Put plainly: Prodrug activation in human Z138 cells assessed as 9-((2R,3R,4S,5R)-5-(((((2-(1H-Indol-3-yl)ethyl)amino)-(hydroxy)phosphoryl)oxy)methyl)-3,4-dihydroxytetrahydrofuran-2-yl)-2-amino-7-(2-(4-chlorophenoxy)ethyl)-6-oxo-6,9-dihydro-1H-purin-7-ium formation per 5 million cells at 150 uM after 12 hrs by LC-MS/MS analysis. The settings on record: z-138, 12 h. The data set is classed as cell-based. In outline: (§1)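 Mantle cell lymphoma cells (five million) grown in RPMI with 10% FBS, penicillin/streptomycin and L-glutamine at 37 °C, 5% CO2, then exposed to 150 µM compound for 12 h at 37 °C. Washed with ice-cold PBS, pellet extracted in MeOH/NH4OAc (60:40) with 80 fmol internal standards, three liquid-N2 freeze–thaw cycles, filtered, dried, redissolved in 20 mM HEPES pH 7.2. Analysed by LC-MS/MS against a standard curve.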

Data set [1] can be described thus: Half life in HEPES buffer at 80 uM at pH 7.2 by RP-HPLC analysis. The data set is classed as physicochemical. In outline:
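Compound at 80 µM in 20 mM HEPES (pH 7.2 or 2.0) incubated at 37 °C; aliquots analyzed by RP-HPLC at 0, 1, 4, 6, 12, 18 and 24 h to follow methylthioalkyl deprotection and derive half-life.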

The nature of data set [2]: Prodrug activation in human Mino cells assessed as 9-((2R,3R,4S,5R)-5-(((((2-(1H-Indol-3-yl)ethyl)amino)-(hydroxy)phosphoryl)oxy)methyl)-3,4-dihydroxytetrahydrofuran-2-yl)-2-amino-7-(2-(4-chlorophenoxy)ethyl)-6-oxo-6,9-dihydro-1H-purin-7-ium formation per 5 million cells at 150 uM after 12 hrs by LC-MS/MS analysis. The data set is classed as cell-based. In outline: as §1

Data set [3] deals with Eukaryotic translation initiation factor 4E (Homo sapiens) (UniProt P06730). In words: Inhibition of eIF4E in human GRANTA-519 cells assessed as disruption of interaction between protein and mRNA 5'-cap at 10 to 100 uM by m7GTP pull-down assay. The data set is classed as cell-based. In outline:
(§2)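 Eight to ten million treated MCL cells washed in cold PBS, lysed in cap binding buffer, and eIF4E binding captured on m7GTP-Sepharose beads (pull-down).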

For data set [4] the target is unchanged. Put plainly: Inhibition of eIF4E in human Mino cells assessed as potentiation of dexamethasone induced antiproliferation at 100 uM preincubated for 48 hrs followed by thymidine addition measure after 16 hrs by Thymidine incorporation assay. The data set is classed as cell-based. Put shortly:
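MCL lines treated 48 h with compound re-added daily, alone or with co-drug (ibrutinib 25 µM where used), then thymidine added for a further 16 h; proliferation read as thymidine incorporation.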

Data set [5] in a line: Oral bioavailability in Sprague-Dawley rat at 25 mg/kg by LC-MS/MS analysis. The data set is classed as ADME, organism-based. The settings on record: in vivo. Put shortly: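 Female Sprague-Dawley rats (250-274 g, n=3, catheterized femoral/jugular veins) dosed once p.o. by gavage (25 mg/kg) then, after a 3-day washout, i.v. (2.5 mg/kg). Formulation: 10 mg/mL in 0.5% aqueous CMC with 5% DMSO. Serial blood draws to 480 min into K2EDTA; plasma protein-precipitated with acetonitrile plus internal standards; LC-MS/MS (positive MRM); non-compartmental PK; %F from dose-normalized AUC per rat.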

Data set [6] has as its target Eukaryotic translation initiation factor 4E-binding protein 1 (Homo sapiens) (UniProt Q13541). Put plainly: Inhibition of 4EBP1 phosphorylation at Ser 65 residues in human Mino cells at 100 uM after 48 hrs in presence of ibrutinib by Western blot analysis. The data set is classed as cell-based. Put shortly: (§3)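 MCL lines treated 48 h with compound; protein quantified and Western blotted with eIF4E, eIF4G, actin, c-Myc and Bcl-2 antibodies.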

Data set [7] deals with Eukaryotic translation initiation factor 4E (Homo sapiens) (UniProt P06730). In words: Inhibition of eIF4E in human Z138 cells assessed as disruption of interaction between protein and mRNA 5'-cap at 10 to 100 uM by m7GTP pull-down assay. The data set is classed as cell-based. In outline:
as §2

Data set [8] has the same target. Put plainly: Inhibition of eIF4E in human GRANTA-519 cells assessed as down regulation of c-Myc protein expression after 48 hrs by Western blot method. The data set is classed as cell-based. In outline:
as §3

Data set [9] concerns the target Adenosine 5'-monophosphoramidase HINT1 (Homo sapiens, UniProt P49773). In words: Prodrug activation in human Z138 cells assessed as Hint1 mediated 2-amino-7-(2-(4-chlorophenoxy)ethyl)-9-((2R,3R,4S,5R)-3,4-dihydroxy-5-(phosphonooxymethyl)tetrahydrofuran-2-yl)-6-oxo-6,9-dihydro-1H-purin-7-ium formation per 5 million cells at 150 uM after 12 hrs by LC-MS/MS analysis. The data set is classed as cell-based. In outline:
as §1

The source made the active and inactive calls. The calls are words filed in the database; no cut-off is given here.

Sequence of Eukaryotic translation initiation factor 4E (Homo sapiens) (P06730 whole entry): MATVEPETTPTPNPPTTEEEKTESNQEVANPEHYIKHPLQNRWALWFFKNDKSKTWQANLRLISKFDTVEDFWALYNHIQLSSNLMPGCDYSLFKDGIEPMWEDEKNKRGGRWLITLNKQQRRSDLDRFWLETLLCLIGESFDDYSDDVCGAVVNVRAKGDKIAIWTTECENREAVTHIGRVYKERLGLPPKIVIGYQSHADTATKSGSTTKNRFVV
Sequence of Eukaryotic translation initiation factor 4E-binding protein 1 (Homo sapiens) (Q13541 whole entry): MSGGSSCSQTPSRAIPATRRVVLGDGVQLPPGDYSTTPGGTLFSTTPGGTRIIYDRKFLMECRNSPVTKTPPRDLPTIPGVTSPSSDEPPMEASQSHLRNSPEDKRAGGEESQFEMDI
Sequence of Adenosine 5'-monophosphoramidase HINT1 (P49773 whole entry): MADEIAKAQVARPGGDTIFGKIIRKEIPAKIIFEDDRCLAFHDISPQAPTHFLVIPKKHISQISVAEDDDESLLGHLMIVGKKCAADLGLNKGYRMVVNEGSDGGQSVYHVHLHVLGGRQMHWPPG

Regarding `CSCCOP(=O)(NCCc1c[nH]c2ccccc12)OC[C@H]1O[C@@H](n2c[n+](CCOc3ccc(Cl)cc3)c3c(=O)[nH]c(N)nc32)[C@H](O)[C@@H]1O` (stereo not given in full), the Drug metabolism with Z-138 came to 37.3 pmol; in [2], 64.6 pmol; in data set [9], 272 pmol. The same molecule had a half-life at 80 µM in data set [1] of 8.5 h. The inhibition entry in data set [3], in [4], in data set [6] and in data set [7] was “Active” in each case. Besides, the bioavailability in [5] was found to be 23%. Further, in data set [8], the inhibition entry is “Dose-dependent effect”.

The values above are taken from ChEMBL document CHEMBL4028857, “Anchimerically Activated ProTides as Inhibitors of Cap-Dependent Translation and Inducers of Chemosensitization in Mantle Cell Lymphoma” (J Med Chem, 2017).
